Test results as given in ChEMBL document CHEMBL3259817, “N-carbamidoyl-4-((3-ethyl-2,4,4-trimethylcyclohexyl)methyl)benzamide enhances staurosporine cytotoxic effects likely inhibiting the protective action of Magmas toward cell apoptosis” (J Med Chem, 2014).
Calls of active or inactive are those of the source. The rule behind the calls is not given here.

Legend:
[1] = test system: TT; test: Effect on total TIM16 protein level in human TT cells at 10 uM after 24 hrs by Western blotting analysis; assay type: functional, cell-based
Summary of the method: (§1)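 TT cells treated 24 h with 10 μM compound alone or with 50 nM staurosporine, then lysed in RIPA buffer on ice 30 min and centrifuged; protein by BCA. Lysates run on 10% SDS-PAGE, blotted to nitrocellulose, probed with rabbit anti-Tim 16 (1:1000), HRP anti-rabbit IgG (1:5000), ECL detection; stripped and reprobed for β-actin loading control.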

[2] = test system: TT; test: Induction of apoptosis in human TT cells assessed as caspase 3/7 activation at 1 to 10 uM after 72 hrs by luminescence assay; assay type: functional, cell-based
Summary of the method: (§2)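 TT cells (2 × 10^4/well) exposed 72 h to compound, treatment renewed every 24 h; vehicle 0.1% DMSO. Caspase-Glo 3/7 reagent added at room temperature, plates shaken 30 s, incubated 1 h, luminescence (RLU) read. Mean ± SE percent RLU vs vehicle control; three independent experiments in six replicates.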

[3] = test system: TT; test: Potentiation of staurosporine-induced apoptosis in human TT cells assessed as caspase 3/7 activation at 5 to 10 uM after 72 hrs by ATPlite assay relative to control; assay type: functional, cell-based; details: in the assay text read “Caspase-Glo 3/7 assay” for “ATPlite assay”
Summary of the method: (§3)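 TT cells (2 × 10^4/well) given 5 or 10 μM compound alone or with 50 nM staurosporine, renewed every 24 h, for 72 h. Caspase 3/7 activity by Caspase-Glo 3/7: reagent added at room temperature, 30 s shake, 1 h incubation, luminescence read. Mean ± SE percent RLU vs vehicle control, three experiments in six replicates.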

[4] = test system: TT; test: Effect on total TIM16 protein level in human TT cells at 10 uM after 24 hrs by Western blotting analysis in presence of staurosporine; assay type: functional, cell-based; summary of the method: as §1
[5] = test system: TT; test: Cytotoxicity against human TT cells assessed as reduction in cell viability at 1 to 10 uM after 72 hrs by ATPlite assay; assay type: functional, cell-based
Summary of the method: (§4)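 TT or MCF12A cells seeded at 2 × 10^4/well, exposed to compound for 72 h with treatment renewed every 24 h; vehicle control 0.1% DMSO. Viable cell number read by ATPlite luminescence (RLU). Results are mean ± SE percent RLU vs vehicle-treated control from three independent experiments in six replicates.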

[6] = test system: TT; test: Potentiation of staurosporine-induced cytotoxicity against human TT cells assessed as reduction in cell viability at 5 to 10 uM after 72 hrs by ATPlite assay; assay type: functional, cell-based
Summary of the method: (§5)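 Cells seeded at 2 × 10^4/well, given 5 or 10 μM compound alone or combined with 50 nM staurosporine, treatments renewed every 24 h for 72 h; vehicle 0.1% DMSO. ATPlite luminescence (RLU) read-out, expressed as mean ± SE percent of vehicle-treated control; three independent experiments, six replicates each.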

[7] = test system: TT; test: Potentiation of staurosporine-induced apoptosis in human TT cells assessed as caspase 3/7 activation at 5 uM after 72 hrs by ATPlite assay relative to control; assay type: functional; details: in the assay text read “Caspase-Glo 3/7 assay” for “ATPlite assay”; summary of the method: as §3
[8] = test system: TT; test: Cytotoxicity against human TT cells assessed as reduction in cell viability at 10 uM after 72 hrs by ATPlite assay relative to control; assay type: functional; summary of the method: as §4
[9] = test system: TT; test: Induction of apoptosis in human TT cells assessed as decrease in mitochondrial membrane potential at 10 uM by JC-1 staining-based fluorescence microscopic analysis; assay type: functional, cell-based
Summary of the method: (§6)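 TT cells treated with 5 or 10 μM compound, 50 nM staurosporine, or the combination. Mitochondrial membrane potential assessed with JC-1 dye, 30 min at 37 °C, by fluorescence microscopy; red aggregate fluorescence indicates retained potential, green monomer fluorescence a fall in potential.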

[10] = test system: TT; test: Induction of apoptosis in human TT cells assessed as caspase 3/7 activation at 10 uM after 72 hrs by luminescence assay relative to control; assay type: functional; summary of the method: as §2
[11] = test system: TT; test: Cytotoxicity against human TT cells assessed as reduction in cell viability at 5 uM after 72 hrs by ATPlite assay; assay type: functional, cell-based; summary of the method: as §4
[12] = test system: TT; test: Induction of apoptosis in human TT cells assessed as caspase 3/7 activation at 5 uM after 72 hrs by luminescence assay; assay type: functional, cell-based; summary of the method: as §2
[13] = test system: TT; test: Potentiation of staurosporine-induced apoptosis in human TT cells assessed as decrease in mitochondrial membrane potential at 10 uM by JC-1 staining-based fluorescence microscopic analysis; assay type: functional, cell-based; summary of the method: as §6
[14] = test system: TT; test: Potentiation of staurosporine-induced apoptosis in human TT cells assessed as caspase 3/7 activation at 10 uM after 72 hrs by ATPlite assay relative to control; assay type: functional; details: in the assay text read “Caspase-Glo 3/7 assay” for “ATPlite assay”; summary of the method: as §3
[15] = test system: TT; test: Potentiation of staurosporine-induced cytotoxicity against human TT cells assessed as reduction in cell viability at 10 uM after 72 hrs by ATPlite assay relative to control; assay type: functional; summary of the method: as §5
[16] = test system: TT; test: Potentiation of staurosporine-induced cytotoxicity against human TT cells assessed as reduction in cell viability at 5 uM after 72 hrs by ATPlite assay relative to control; assay type: functional; summary of the method: as §5
[17] = Potentiation of staurosporine-induced cytotoxicity against human MCF12A cells assessed as reduction in cell viability at 5 to 10 uM after 72 hrs by ATPlite assay; assay type: cell-based; details: mcf-12a; summary of the method: as §5
[18] = Cytotoxicity against human MCF12A cells assessed as reduction in cell viability at 5 to 10 uM after 72 hrs by ATPlite assay; assay type: cell-based; details: mcf-12a; summary of the method: as §4

Structure (SMILES) | Activity [1] | Activity [2] | Activity [3] | Activity [4] | Activity [5] | Activity [6] | Activity [7] | Activity [8] | Activity [9] | Activity [10] | Activity [11] | Activity [12] | Activity [13] | Activity [14] | Activity [15] | Activity [16] | Activity [17] | Activity [18]
CCC1=C(C)/C(=C/c2ccc(C(N)=O)cc2)CCC1(C)C | inactive | inactive | inactive | inactive | inactive |  |  |  |  |  |  |  |  |  |  |  |  | 
CCC1=C(C)/C(=C/c2ccc(C(=O)NC(N)=O)cc2)CCC1(C)C | inactive | inactive | inactive | inactive | inactive |  |  |  |  |  |  |  |  |  |  |  |  | 
CCC1=C(C)/C(=C/c2ccc(C(=O)NC(=N)N)cc2)CCC1(C)C | inactive |  |  | inactive |  | Active | 40% | 70% | inactive | 300% | inactive | inactive | Active | 400% |  |  |  | 
CCC1=C(C)/C(=C/c2ccc(C(=O)O)cc2)CCC1(C)C | inactive | inactive | inactive | inactive | inactive |  |  |  |  |  |  |  |  |  |  |  |  | 
CCC1C(C)C(Cc2ccc(C(=O)NC(=N)N)cc2)CCC1(C)C (stereo not drawn) | inactive | inactive |  | inactive | inactive |  | 140% |  | Active |  |  |  | Active | 330% | 20% | 12% | Non-toxic | Non-toxic
